Results: publication PMC3358452 (Chemical Research in Toxicology, 2012)
Where two headings read alike, the source gives them in different places.

How the values were obtained:
pKa of = format: physicochemical; conditions: Calculated pKa, 25 °C, buffer 0.05 M, AH/A- = 1.0
Procedure, shortened: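 pH was measured in solutions of the sodium salt of the acid, measured gravimetrically and partially neutralized with HCl. Solutions held 5% by volume acetonitrile, with ionic strength balanced by KCl. […] Mean and SD of duplicates at 25 °C.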

[1] = Lower limit of KO by monitoring disappearance of the lactone multiplets; format: physicochemical; conditions: D2O, 1 M DClO4, lactone multiplets monitored to equilibrium
Kinetics of decay = format: physicochemical; conditions: for half-life at 0.0013 M: buffered aqueous solution, pH 7, t1/2 for decay
Procedure, shortened: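 The first check was in D2O with 0.005 M DCl, 0.005 M lactone and 0.005 M acetonitrile as internal standard, at 25 °C. Loss of the C-6 1H-NMR resonances at 4.78 ppm was compared with UV decay at 225 nm. The extended UV runs used 220–235 nm, 5% acetonitrile/H2O, ionic strength 1 M (KCl), 25 °C and 0.0013 M lactone. Buffers were formic, acetic, cacodylic and ethylphosphonic.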

[2] = format: physicochemical
Procedure, shortened: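 Reverse-phase HPLC quantified lactone left after an acidic aqueous solution reached equilibrium at 25 °C. The solution initially held 0.05 M lactone, measured gravimetrically, in 5% by volume acetonitrile. Ionic strength was set with KCl and hydrogen ion concentration varied. Remaining lactone was interpolated from a standard curve; triplicate injections per determination.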

[3] = group 2: AFB1 followed by 1 (1.32 g over 12 weeks), mean ± SEM
[4] = group 3: 1 only (1.32 g over 12 weeks)
[5] = fit of log ko vs pH, 25 °C, ionic strength 1 M (KCl), 5% by volume acetonitrile

With aflatoxin B1 [AFB1, reference compound] the “Foci per cubic cm (morphometric)” value (F344 rat liver; rat, in vivo) was 1230 ± 410, the “Mean Diameter of foci (morphometric)” value (F344 rat liver; rat, in vivo) was 227 ± 35 microns and the “Mean Foci Counted (observed)” value (F344 rat liver; rat, in vivo) was 44 ± 8. For the same compound, the “Volume % of liver occupied by GST-P positive foci” value (from here on “Volume % … by GST-P positive foci”) (F344 rat liver; rat, in vivo) was 3.1 ± 1.0% and the “average size of observed GST-P positive foci” value (F344 rat liver; rat, in vivo) was greater than 200 µm.

`O=C(O)COCCO` [compound 2, 2-(2-hydroxyethoxy) acetic acid] gave a pKa (pKa of; ionic strength 0.05 M) of 3.43, a pKa (pKa of; ionic strength 0.25 M (KCl)) of 3.36 and a pKa (pKa of; ionic strength 0.35 M (KCl)) of 3.36. It also gave a pKa (pKa of; ionic strength 0.45 M (KCl)) of 3.36 and a pKa (pKa of; ionic strength 0.55 M (KCl)) of 3.38.

In the case of `O=C1COCCO1` [compound 1, 1,4-Dioxan-2-one], the “KO, lower limit value” [1] is reported as greater than 50, the “average size of observed GST-P positive foci” value (F344 rat liver; group 2 (AFB1 + 1), data not shown) is reported as greater than 200 µm and the “Foci per cubic cm (morphometric)” value (F344 rat liver; [3]) is reported as 1190 ± 230. The “Mean Diameter of foci (morphometric)” value (F344 rat liver; [3]) was 210 ± 32 microns, the “Volume % … by GST-P positive foci” value (F344 rat liver; [3]) was 2.1 ± 0.7% and the “diameter of the single focus observed” value (F344 rat liver; group 3 (1 only)) was 65 µm. The “Mean Diameter of foci (morphometric)” value (F344 rat liver; [4]) was 65 microns, the “Volume % … by GST-P positive foci” value (F344 rat liver; [4]) was 0.001% and the “Foci per cubic cm (morphometric)” value (F344 rat liver; group 3: 1 only (1.32 g over 12 weeks), mean ± SEM) was 6.1 ± 6.1. For the same compound, the “Mean Foci Counted (observed)” value (F344 rat liver; group 3: 1 only, gavage 3 days/week for 12 weeks (1.32 g total), mean ± SEM) was 0.1 ± 0.1, the “first order rate constant of decay (NMR)” value (Kinetics of decay; 1H-NMR, D2O, 0.005 M DCl, 25 °C) was 0.017 ± 0.002 min⁻¹ and the “first order rate constant of decay (UV)” value (Kinetics of decay; UV spectrophotometry, D2O, 0.005 M DCl, 25 °C) was 0.016 ± 0.001 min⁻¹. For the same compound, the half-life at 0.0013 M (Kinetics of decay; pH 7) was 2.12 h, the half-life at 0.0013 M (Kinetics of decay; pH = 7.0, 25 °C) was roughly 2 h and the “factor by which 1 is more reactive toward hydroxide ion than valerolactone” value (Kinetics of decay; comparison with literature rate constant) was ~ 1500. The “kH+, hydrogen ion catalyzed rate constant for solvolysis” value (Kinetics of decay; [5]) was 1.1 (± 0.1) M^−1 min^−1, the “kOH, hydroxide ion catalyzed rate constant” value (Kinetics of decay; [5]) was 4.1 (± 0.3) × 10^4 M^−1 min^−1 and the “kw, water catalyzed (pH-independent) rate constant” value (Kinetics of decay; [5]) was 9.9 (± 0.5) × 10^−4 min^−1. For the same compound, the “KOA, equilibrium constant between 1 and carboxylic acid anion 3 and the proton (KOA = Ka × KO)” value ([2]; 25 °C, ionic strength 1M (KCl), 5% by volume acetonitrile) was 0.034 ± 0.002 M, the “Ko, equilibrium constant for lactone 1 and its open-chain acid form” value ([2]; 25 °C, [HCl] 0.05 M, total ionic strength 0.05 M, 5% by volume acetonitrile) was 71 and the “Ko, equilibrium constant for lactone 1 and its open-chain acid form” value ([2]; 25 °C, [HCl] 0.10 M, total ionic strength 1.0 M (KCl), 5% by volume acetonitrile) was 70. The “Ko, equilibrium constant for lactone 1 and its open-chain acid form” value ([2]; 25 °C, [HCl] 0.20 M, total ionic strength 1.0 M (KCl), 5% by volume acetonitrile) was 70, the “KO, equilibrium constant between 1 and hydrolysis product 2” value ([2]; acidic aqueous media, 25 °C, ionic strength 1M (KCl), 5% by volume acetonitrile) was 70 ± 3.5 and the “lactone as percent of the total species at equilibrium” value ([2]; pH = 7) was ~ 3 ×10^−4%.
